# From PubChem
# Shown is part of a subset that was picked to be rich in hits.
# DAT uptake mod – changed human dopamine transporter uptake under cocaine IC80. Q01959. LLC-PK1 hDAT cells, [14C]-dopamine uptake with cocaine IC80; actives deviate in either direction. B-score at 10 µM. 1.3% of 110,000 active. AID 449768;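 active = Z score or B-score, a plate-position-corrected score, falls beyond the plate's 99.7% confidence bounds, in either direction; inactive = both scores lie inside the 99.7% bounds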;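 also: scored against the spread of the other compound wells on the same plate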
# WNV protease inh – blocks West Nile virus NS2B-NS3 protease activity | z-score (concentration not given with the values) | WNV NS2B-NS3 protease, fluorogenic substrate Ex360/Em465; stronger effect = lower value | P06935 | AID 577 | 0.18% of 65,000 active; in the data active = z-score below about -3
# Target sequence (P06935 1371-1501 limits assumed): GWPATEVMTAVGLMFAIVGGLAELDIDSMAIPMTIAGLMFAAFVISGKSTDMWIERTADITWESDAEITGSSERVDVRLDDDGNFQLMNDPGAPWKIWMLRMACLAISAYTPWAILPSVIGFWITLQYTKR
# Target sequence (P06935 1502-1679 limits assumed): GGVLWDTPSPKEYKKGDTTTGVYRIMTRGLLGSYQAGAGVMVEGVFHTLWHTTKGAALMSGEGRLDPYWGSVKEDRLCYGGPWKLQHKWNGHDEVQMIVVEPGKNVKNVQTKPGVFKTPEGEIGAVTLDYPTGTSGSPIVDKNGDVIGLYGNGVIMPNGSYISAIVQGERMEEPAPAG
# D1 mod – D1 dopamine receptor (human) allosteric modulation | P21728 | HEK293 D1, CRE-luciferase, dopamine EC30 potentiation; actives deviate in either direction | B-score at 10 µM | 5.9% of 58,000 active;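 active = luminescence count or its row- and column-corrected plate score outside the 99.7% band of the plate's sample wells, on either side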
# AP complement – orthogonal test for alternative complement pathway inhibitors. Human serum alternative complement pathway, LPS-coated ELISA, C3 deposition; tested in compound mixtures. inhibition, % at 5 µM. 0.08% of 62,000 active. AID 1235;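 active = inhibition above 30% in each of the two pooled mixtures holding the compound, so the lower value exceeds 30%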;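 also: 0% = serum in Mg-EGTA without compound and 100% = EDTA serum blank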
#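 Test system: human serum complement alternative pathway, C3 deposition onto LPS / Medium: Mg2+-EGTA GVB++ buffer containing human serum at 1:15 dilution / Probe or stimulus: Plate-bound LPS / Times: 1 h at 37 °C / Signal: ELISA with HRP anti-human C3 antibody, TMB substrate, absorbance 450 nm / Measure: percent inhibition / Repeats: two pool placements per compound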
# D1 mod confirm – D1 receptor (human) allosteric modulation, confirmed | shares compounds with D1 mod | HEK293 D1 CRE-luciferase, dopamine EC30 potentiation; stronger effect = higher value | luminescence at 10 µM | 88% of 2,200 active;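 active = luminescence in either of two replicates above the same-plate mean plus 3 SD of the low-dose dopamine control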
# D1 no dopamine – activates D1 CRE-luciferase signal without dopamine present. shares compounds with D1 mod. HEK293 D1 CRE-luciferase, luminescence, no dopamine; stronger effect = higher value. luminescence at 10 µM. 0.8% of 1,900 active; in the data active = luminescence above about 3900
# Isoprot counter – isoproterenol response counter-screen activity for D1 modulators. HEK293 D1 CRE-luciferase, isoproterenol EC30 counter-screen; stronger effect = higher value. 63% of 2,200 active. luminescence at 10 µM. shares compounds with D1 mod;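 active = luminescence in either replicate above plate mean of wells with a partly effective reference agonist dose plus 3 SD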;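 also: isoproterenol raises cAMP through native beta-adrenoceptor Gs so signal bypasses D1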
# An asterisk follows results filed as active; nt = not tested or not shown.
SMILES,DAT uptake mod,WNV protease inh,D1 mod,AP complement,D1 mod confirm,D1 no dopamine,Isoprot counter
COCCSc1nc2c(c(=O)[nH]c(=O)n2C)n1CCC(C)C,nt,0.88,11*,8,21024*,1464,5440*
c1ccc(-c2cc(-c3nc(-c4ccccn4)no3)c3ccccc3n2)cc1,0.49,-0.6,1.1,10,nt,nt,nt
CC(=O)NC1CC2CCCC(C1)N2S(=O)(=O)c1ccccc1 (stereo unspecified),0.084,0.34,5.5*,10,5928,1484,4360
COC(=O)C1=C(C)Nc2ccc(C)cc2S1,0.4,-0.04,8.7*,11,11576*,1468,3380*
COC(=O)CN(Cc1ccccc1)S(=O)(=O)c1ccc(OC)c(OC)c1,0.29,-1.2,0.7,-4,nt,nt,nt
Cc1nn(C)c(C)c1S(=O)(=O)N1CCC(C(=O)NC2CCCCC2)CC1,-0.018,-0.69,0.49,6,nt,nt,nt
Cc1ccccc1Nc1nc(N)nc(CSc2nc3ccccc3c(=O)n2CCCO)n1,2.7*,-0.53,3*,5,8640*,1664,3524*
O=C(Cc1ccccc1)N1CCN(C(=O)c2cccs2)CC1,0.17,-0.27,0.44,27,nt,nt,nt
COCCn1nnnc1CN1CCC(C)CC1,0.38,nt,nt,nt,nt,nt,nt
CCCn1c(=NC(=O)c2ccco2)c(C(=O)OCC)cc2c(=O)n3ccccc3nc21,0.18,2.5,6.1*,-9,16752*,1572,2932
CCOC(=O)N1CCN(C(=O)c2ccc(Cl)c(S(=O)(=O)Nc3ccccc3)c2)CC1,1.1,-0.3,6.1*,7,15076*,1588,2856
CNc1nc(C)c(C(=O)OCc2ccccc2)s1,2,0.54,18*,2,16572*,1592,4872*
NC/C(=N\O)c1ccc(Cl)cc1Cl,-0.75,-0.4,-0.57,17,nt,nt,nt
COc1nc(N2CCCC2)nc(-n2cc(-c3ccccc3)nn2)n1,nt,-0.73,-0.035,14,nt,nt,nt
COc1cc2c(cc1OC)C1=C(C#N)CC/C(=N\S(=O)(=O)c3ccccc3)N1CC2,-0.45,0.67,8.7*,3,18960*,nt,16484*
CCOC(=O)CSC1=C(C#N)C(c2ccc(C)o2)CC(=O)N1 (stereo unspecified),0.47,-0.04,5.4*,5,9204*,1688,3268
COc1ccc(Br)cc1CNC(=O)CCN1C(=O)COc2ccccc21,0.56,-0.31,3.6*,14,6192*,nt,2472
CCCNC(=O)C1(CC2CC(c3ccccc3)=NO2)CCN(C(=O)c2cc(OCC)c(OCC)c(OCC)c2)CC1 (stereo unspecified),-0.032,nt,nt,nt,nt,nt,nt
CCOC(=O)C1CCN(C(c2cccnc2)c2c(NC(=O)c3ccco3)sc(C)c2C)CC1 (stereo unspecified),nt,-0.29,0.35,1,nt,nt,nt
COc1cc(C(=O)Nc2ccc(-c3nc4cc(C)ccc4o3)c(O)c2)cc(OC)c1OC,-0.57,0.35,3.1*,5,5096,nt,2580
CCC(C)n1c(-c2cccs2)nc2nc3ccccc3nc21 (stereo unspecified),-0.45,-0.26,10*,8,15740*,1736,3648*
O=c1c2ccccc2nc(-c2ccco2)n1Cc1ccccc1,0.076,0.45,7.8*,4,19492*,1608,4148*
CN1C(=O)C2(C(C#N)=C(N)Oc3c2oc(CO)cc3=O)c2ccccc21 (stereo unspecified),0.009,1.2,8.9*,-14,5568,1636,2384
C=CCn1c2ccccc2c2nnc(SCC(=O)Nc3cc(C)on3)nc21,-0.44,nt,nt,nt,nt,nt,nt
Cc1cc(C)n2nc3ccccc3c2n1,-0.5,-0.86,2.8*,9,10324*,1660,3900*
SMILES,DAT uptake mod,WNV protease inh,D1 mod,AP complement,D1 mod confirm,D1 no dopamine,Isoprot counter
COc1cc(-c2ccccc2)nc(N)n1,-0.37,-0.73,2.2,2,nt,nt,nt
N#Cc1nc(-c2ccccc2Cl)oc1N1CCOCC1,0.025,0.53,4.8*,9,7844*,1764,3180
CCOC(=O)c1oc2ccc(S(=O)(=O)N3CCC(C)CC3)cc2c1C,0.25,-0.71,1.4,10,nt,nt,nt
COc1cccc(NC2=NCC(=O)N2Cc2cccs2)c1,-0.32,-0.57,4.2*,10,8816*,1624,2532
O=C(c1ccco1)N1CCN(S(=O)(=O)c2ccc3c(c2)CCN3C(=O)C2CC2)CC1,-1.5,-0.44,4.2*,12,11508*,1616,3080
COc1ccc(Cl)cc1CSc1n[nH]c(C)n1,-0.72,-1.2,-0.038,1,nt,nt,nt
COc1ccc(CN(Cc2cccnc2)S(=O)(=O)c2ccc(-n3cnnn3)c(C)c2)cc1OC,0.25,-0.28,3.7*,9,7956*,1480,2736
CCOc1ncccc1C(=O)OCc1ccc(C(=O)OC)o1,0.098,0.16,8*,3,16096*,1680,5020*
CN1CCN(C2OC(=O)c3ccccc32)CC1 (stereo unspecified),0.17,nt,nt,nt,nt,nt,nt
COc1cccc(NC(=O)Cn2c(=O)n(CC3CCCO3)c(=O)c3ccccc32)c1 (stereo unspecified),0.73,nt,nt,nt,nt,nt,nt
COc1ccc2nc3oc(C(=O)N4CCN(c5cccc(Cl)c5)CC4)cc3cc2c1,0.025,-1.1,3.6*,12,5456,1484,2580
COc1cccc(C2CC(c3cccc(C)c3)n3ncnc3N2)c1 (stereo unspecified),0.23,0.64,0.35,9,nt,nt,nt
COc1ccccc1CN=C1NC(=O)C(CC(=O)Nc2ccc(OC)c(OC)c2)S1 (stereo unspecified),1.2,nt,nt,nt,nt,nt,nt
CCOc1ccc(CC(=O)C2C(=O)CCCC2=O)cc1OCC,0.028,1.3,4.3*,-1,10588*,1684,3484*
Cn1c(=O)c2c(nc(SCCCO)n2Cc2ccccc2Cl)n(C)c1=O,-0.91,-0.61,3.9*,5,6636*,1528,3296
COc1c(O)cccc1[C@@H](O)C1CCN(CCc2ccc(F)cc2)CC1,-0.15,nt,nt,nt,nt,nt,nt
CCCNC(=O)c1cc2nc(-c3ccccc3)cc(C(F)(F)F)n2n1,0.45,nt,nt,nt,nt,nt,nt
Cc1ccc(C(=O)N2CCCC(c3nc4c(nnn4Cc4ccccc4)c(=O)[nH]3)C2)cc1 (stereo unspecified),1.9,1.1,3.4*,7,9432*,nt,2664*
COc1ccc(Nc2nc(N)nc(CSc3n[nH]c(-c4ccccc4)n3)n2)cc1,0.51,1.4,5*,0,6616*,1264,3220*
C=CCNc1sc(C(=O)C2CC2)c(N)c1C#N,1.4,-0.3,19*,nt,26736*,1716,4380*
CCOC(=O)c1oc2ccc(Br)cc2c1NC(=O)CN1CCN(C)CC1,1.4,-0.65,5.7*,4,5896*,1096,2232
N#Cc1c(N)oc(-c2ccc3c(c2)OCO3)c1-c1ccc2c(c1)OCO2,0.00033,-0.08,4.5*,8,26576*,1760,4016*
CCOc1ccc(NC(=O)N[C@@H](CCSC)C(=O)OC)cc1,0.51,nt,nt,nt,nt,nt,nt
